In brackets after ≈: the same amount, converted by molar mass.
Legend:
Format in all cases: functional
Citrobacter freundii = experiment: Antibacterial activity against Citrobacter freundii by broth dilution method
Outline: (§1)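 Broth microdilution per CLSI in panels spanning a dilution range of each agent. Cation-adjusted Mueller-Hinton broth, final inoculum 5 × 10^5 CFU/ml from a 0.5 McFarland suspension. Incubated overnight at 35°C in ambient air, with quality control strains in each run. MIC reported; values at or below the lowest concentration tested are given as that concentration.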

Acinetobacter baumannii = experiment: Antibacterial activity against Acinetobacter baumannii by broth dilution method; outline: as §1
Haemophilus influenzae = experiment: Antibacterial activity against Haemophilus influenzae by broth dilution method
Outline: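 Broth microdilution per CLSI using Haemophilus Test Medium broth, seeded from a 0.5 McFarland suspension. Incubated overnight at 35°C in ambient air, with quality control strains in each run. MIC read against a tested dilution range; values at the low limit are given as the lowest concentration.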

Proteus mirabilis = experiment: Antibacterial activity against Proteus mirabilis by broth dilution method
Pseudomonas aeruginosa = experiment: Antibacterial activity against Pseudomonas aeruginosa by broth dilution method
[1] = tested on: Staphylococcus epidermidis; experiment: Antibacterial activity against methicillin resistant coagulase negative Staphylococcus epidermidis by broth dilution method
Streptococcus viridans = experiment: Antibacterial activity against Streptococcus viridans by broth dilution method
Outline: (§2)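 Streptococci were tested by CLSI broth microdilution in Mueller-Hinton broth with 3% lysed horse blood, seeded from a 0.5 McFarland suspension. Incubated overnight at 35°C in ambient air, with quality control strains in each run. MIC taken over a per-agent dilution range.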

Neisseria gonorrhoeae [2] = experiment: Antibacterial activity against moxifloxacin resistant Neisseria gonorrhoeae isolates by broth dilution method
Outline: (§3)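 Neisseria gonorrhoeae clinical isolates tested by CLSI broth microdilution in Mueller-Hinton broth with 3% lysed horse blood, inoculated from a 0.5 McFarland suspension. Plates were incubated overnight at 35°C in 5% CO2, and the MIC was read as the lowest inhibitory concentration. Quality control strains were included in each run.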

Neisseria gonorrhoeae [3] = experiment: Antibacterial activity against levofloxacin resistant Neisseria gonorrhoeae isolates by broth dilution method; outline: as §3
Streptococcus pyogenes = experiment: Antibacterial activity against Streptococcus pyogenes by broth dilution method; outline: as §2
Klebsiella pneumoniae = experiment: Antibacterial activity against Klebsiella pneumoniae by broth dilution method; outline: as §1
Staphylococcus = experiment: Antibacterial activity against methicillin resistant coagulase negative Staphylococcus by broth dilution method
Escherichia coli [4] = experiment: Antibacterial activity against ciprofloxacin susceptible Escherichia coli by broth dilution method; outline: as §1
Neisseria gonorrhoeae [5] = experiment: Antibacterial activity against ciprofloxacin resistant Neisseria gonorrhoeae isolates by broth dilution method; outline: as §3
Streptococcus pneumoniae [6] = experiment: Antibacterial activity against Levofloxacin resistant Streptococcus pneumoniae by broth dilution method
Outline: (§4)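 Streptococcus pneumoniae clinical isolates tested by CLSI broth microdilution. A 0.5 McFarland suspension was diluted into Mueller-Hinton broth with 3% lysed horse blood, then tested against serial drug dilutions. Plates were incubated overnight at 35°C in ambient air, and the MIC was read as the lowest inhibitory concentration. Quality control strains were included in each run.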

Escherichia coli [7] = experiment: Antibacterial activity against ciprofloxacin resistant Escherichia coli by broth dilution method
Outline: (§5)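 Clinical isolates tested by CLSI broth microdilution in panels holding serial twofold drug dilutions in cation-adjusted Mueller-Hinton broth. Final inoculum 5 × 10^5 CFU/ml was made from a 0.5 McFarland suspension. Plates were incubated overnight at 35°C in ambient air, and the MIC was read as the lowest concentration inhibiting growth. Quality control strains were included in each run.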

Enterococcus faecalis [8] = experiment: Antibacterial activity against vancomycin resistant Enterococcus faecalis by broth dilution method
Enterococcus faecium [9] = experiment: Antibacterial activity against Enterococcus faecium by broth dilution method; outline: as §5
Staphylococcus aureus [10] = experiment: Antibacterial activity against ciprofloxacin and methicillin resistant Staphylococcus aureus by broth dilution method; outline: as §5
Enterococcus faecalis [11] = experiment: Antibacterial activity against Enterococcus faecalis by broth dilution method
Streptococcus pneumoniae [12] = experiment: Antibacterial activity against Levofloxacin susceptible Streptococcus pneumoniae by broth dilution method; outline: as §4
Streptococcus agalactiae = experiment: Antibacterial activity against Streptococcus agalactiae by broth dilution method; outline: as §2
Staphylococcus aureus [13] = experiment: Antibacterial activity against methicillin susceptible Staphylococcus aureus by broth dilution method
Staphylococcus aureus [14] = experiment: Antibacterial activity against ciprofloxacin susceptible and methicillin resistant Staphylococcus aureus by broth dilution method; outline: as §5
Enterococcus faecium [15] = experiment: Antibacterial activity against vancomycin resistant Enterococcus faecium by broth dilution method; outline: as §5

SMILES	MIC50 (Citrobacter freundii)	MIC90 (Citrobacter freundii)	MIC50 (Acinetobacter baumannii)	MIC90 (Acinetobacter baumannii)	MIC50 [1]	MIC90 [1]	MIC50 (Streptococcus viridans)	MIC90 (Streptococcus viridans)	MIC50 (Streptococcus pyogenes)	MIC90 (Streptococcus pyogenes)	MIC50 (Staphylococcus)	MIC90 (Staphylococcus)	MIC50 (Streptococcus pneumoniae [6])	MIC90 (Streptococcus pneumoniae [6])	MIC50 (Staphylococcus aureus [10])	MIC90 (Staphylococcus aureus [10])	MIC50 (Staphylococcus aureus [13])	MIC90 (Staphylococcus aureus [13])	MIC50 (Staphylococcus aureus [14])	MIC90 (Staphylococcus aureus [14])	other results
CO/N=C(\C(=O)N[C@@H]1C(=O)N2C(C(=O)[O-])=C(C[N+]3(C)CCCC3)CS[C@H]12)c1csc(N)n1	≤ 0.06 µg/mL	> 8 µg/mL	> 8 µg/mL	> 8 µg/mL																	MIC50 (Haemophilus influenzae): 0.25 µg/mL (≈ 0.52 µM); MIC90 (Haemophilus influenzae): 0.5 µg/mL (≈ 1.04 µM); MIC50 (Proteus mirabilis): ≤ 0.06 µg/mL; MIC90 (Proteus mirabilis): 8 µg/mL (≈ 16.6 µM); MIC50 (Pseudomonas aeruginosa): > 8 µg/mL; MIC90 (Pseudomonas aeruginosa): > 8 µg/mL
O=C(O)c1cn(C2CC2)c2cc(N3CCNCC3)c(F)cc2c1=O [CIPROFLOXACIN]	≤ 0.06 µg/mL	2 µg/mL (≈ 6.04 µM)	4 µg/mL (≈ 12.1 µM)	> 16 µg/mL	0.5 µg/mL (≈ 1.51 µM)	> 16 µg/mL	1 µg/mL (≈ 3.02 µM)	4 µg/mL (≈ 12.1 µM)	1 µg/mL (≈ 3.02 µM)	4 µg/mL (≈ 12.1 µM)	0.5 µg/mL (≈ 1.51 µM)	> 16 µg/mL	> 16 µg/mL	> 16 µg/mL							MIC (Neisseria gonorrhoeae [2]): 0.5 µg/mL (≈ 1.51 µM); MIC (Neisseria gonorrhoeae [3]): 1 µg/mL (≈ 3.02 µM); MIC50 (Klebsiella pneumoniae): 4 µg/mL (≈ 12.1 µM); MIC90 (Klebsiella pneumoniae): > 16 µg/mL; MIC50 (Escherichia coli [4]): 0.25 µg/mL (≈ 0.754 µM); MIC90 (Escherichia coli [4]): 1 µg/mL (≈ 3.02 µM); MIC (Neisseria gonorrhoeae [5]): 2 µg/mL (≈ 6.04 µM); MIC50 (Haemophilus influenzae): 0.25 µg/mL (≈ 0.754 µM); MIC90 (Haemophilus influenzae): 16 µg/mL (≈ 48.3 µM); MIC50 (Proteus mirabilis): 2 µg/mL (≈ 6.04 µM); MIC90 (Proteus mirabilis): > 16 µg/mL; MIC50 (Escherichia coli [7]): > 16 µg/mL; MIC90 (Escherichia coli [7]): > 16 µg/mL; MIC50 (Pseudomonas aeruginosa): 4 µg/mL (≈ 12.1 µM); MIC90 (Pseudomonas aeruginosa): > 16 µg/mL
CN[C@H](CC(C)C)C(=O)N[C@H]1C(=O)N[C@@H](CC(N)=O)C(=O)N[C@H]2C(=O)N[C@H]3C(=O)N[C@H](C(=O)N[C@H](C(=O)O)c4cc(O)cc(O)c4-c4cc3ccc4O)[C@H](O)c3ccc(c(Cl)c3)Oc3cc2cc(c3O[C@@H]2O[C@H](CO)[C@@H](O)[C@H](O)[C@H]2O[C@H]2C[C@](C)(N)[C@H](O)[C@H](C)O2)Oc2ccc(cc2Cl)[C@H]1O [VANCOMYCIN]					2 µg/mL (≈ 1.38 µM)	2 µg/mL (≈ 1.38 µM)	0.5 µg/mL (≈ 0.345 µM)	1 µg/mL (≈ 0.69 µM)	0.5 µg/mL (≈ 0.345 µM)	0.5 µg/mL (≈ 0.345 µM)	2 µg/mL (≈ 1.38 µM)	2 µg/mL (≈ 1.38 µM)	0.5 µg/mL (≈ 0.345 µM)	0.5 µg/mL (≈ 0.345 µM)	2 µg/mL (≈ 1.38 µM)	2 µg/mL (≈ 1.38 µM)	1 µg/mL (≈ 0.69 µM)	1 µg/mL (≈ 0.69 µM)	1 µg/mL (≈ 0.69 µM)	1 µg/mL (≈ 0.69 µM)	MIC50 (Enterococcus faecalis [8]): 2 µg/mL (≈ 1.38 µM); MIC90 (Enterococcus faecalis [8]): > 16 µg/mL; MIC (Streptococcus viridans): 0.5 µg/mL (≈ 0.345 µM); MIC50 (Enterococcus faecium [9]): 8 µg/mL (≈ 5.52 µM); MIC90 (Enterococcus faecium [9]): > 16 µg/mL; MIC50 (Enterococcus faecalis [11]): 2 µg/mL (≈ 1.38 µM); MIC90 (Enterococcus faecalis [11]): > 16 µg/mL; MIC50 (Streptococcus pneumoniae [12]): 0.5 µg/mL (≈ 0.345 µM); MIC90 (Streptococcus pneumoniae [12]): 0.5 µg/mL (≈ 0.345 µM); MIC (Streptococcus agalactiae): 0.5 µg/mL (≈ 0.345 µM); MIC50 (Streptococcus agalactiae): 0.5 µg/mL (≈ 0.345 µM); MIC90 (Streptococcus agalactiae): 1 µg/mL (≈ 0.69 µM); MIC50 (Enterococcus faecium [15]): 8 µg/mL (≈ 5.52 µM); MIC90 (Enterococcus faecium [15]): > 16 µg/mL
Cc1onc(-c2ccccc2)c1C(=O)N[C@@H]1C(=O)N2[C@@H]1SC(C)(C)[C@@H]2C(=O)O [OXACILLIN]					> 8 µg/mL	> 8 µg/mL					> 8 µg/mL	> 8 µg/mL			> 8 µg/mL	> 8 µg/mL	0.5 µg/mL (≈ 1.25 µM)	1 µg/mL (≈ 2.49 µM)	> 8 µg/mL	> 8 µg/mL	MIC (Staphylococcus aureus [10]): > 8 µg/mL
CC(=O)NC[C@H]1CN(c2ccc(N3CCOCC3)c(F)c2)C(=O)O1 [LINEZOLID]					1 µg/mL (≈ 2.96 µM)	2 µg/mL (≈ 5.93 µM)	1 µg/mL (≈ 2.96 µM)	2 µg/mL (≈ 5.93 µM)	1 µg/mL (≈ 2.96 µM)	1 µg/mL (≈ 2.96 µM)	1 µg/mL (≈ 2.96 µM)	2 µg/mL (≈ 5.93 µM)	1 µg/mL (≈ 2.96 µM)	1 µg/mL (≈ 2.96 µM)	2 µg/mL (≈ 5.93 µM)	2 µg/mL (≈ 5.93 µM)	2 µg/mL (≈ 5.93 µM)	2 µg/mL (≈ 5.93 µM)	2 µg/mL (≈ 5.93 µM)	2 µg/mL (≈ 5.93 µM)	MIC50 (Enterococcus faecalis [8]): 1 µg/mL (≈ 2.96 µM); MIC90 (Enterococcus faecalis [8]): 2 µg/mL (≈ 5.93 µM); MIC50 (Enterococcus faecium [9]): 2 µg/mL (≈ 5.93 µM); MIC90 (Enterococcus faecium [9]): 2 µg/mL (≈ 5.93 µM); MIC50 (Enterococcus faecalis [11]): 1 µg/mL (≈ 2.96 µM); MIC90 (Enterococcus faecalis [11]): 2 µg/mL (≈ 5.93 µM); MIC50 (Streptococcus pneumoniae [12]): 1 µg/mL (≈ 2.96 µM); MIC90 (Streptococcus pneumoniae [12]): 1 µg/mL (≈ 2.96 µM); MIC (Streptococcus agalactiae): 1 µg/mL (≈ 2.96 µM); MIC50 (Streptococcus agalactiae): 1 µg/mL (≈ 2.96 µM); MIC90 (Streptococcus agalactiae): 1 µg/mL (≈ 2.96 µM); MIC50 (Enterococcus faecium [15]): 2 µg/mL (≈ 5.93 µM); MIC90 (Enterococcus faecium [15]): 2 µg/mL (≈ 5.93 µM)
